We go through 75 compounds from ChEMBL document CHEMBL1125836, “Disubstituted tetrahydrofurans and dioxolanes and PAF antagonists” (J Med Chem, 1991).

Several values for one entry are separate records, joined by “and”; a condition that tells them apart may be missing. Equal entries are not always repeated.

For one test, the target named is Platelet-activating factor receptor (Rattus norvegicus) (UniProt P46002). The test can be described thus: Activity expressed as the dose required to reduce the lowering of the arterial blood pressure caused by PAF by 50%. It is filed as functional. To be noted: Artery. The method in brief: (§1)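 Male Sprague-Dawley rats (180–220 g) anesthetized with sodium pentobarbital (50 mg/kg ip). Carotid arterial pressure was recorded. Compound was given iv in saline (1 mL/kg) via femoral vein 3 min before PAF (0.5 μg/kg iv); vehicle controls.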
Platelet-activating factor receptor (Rattus norvegicus), sequence (P46002 whole entry): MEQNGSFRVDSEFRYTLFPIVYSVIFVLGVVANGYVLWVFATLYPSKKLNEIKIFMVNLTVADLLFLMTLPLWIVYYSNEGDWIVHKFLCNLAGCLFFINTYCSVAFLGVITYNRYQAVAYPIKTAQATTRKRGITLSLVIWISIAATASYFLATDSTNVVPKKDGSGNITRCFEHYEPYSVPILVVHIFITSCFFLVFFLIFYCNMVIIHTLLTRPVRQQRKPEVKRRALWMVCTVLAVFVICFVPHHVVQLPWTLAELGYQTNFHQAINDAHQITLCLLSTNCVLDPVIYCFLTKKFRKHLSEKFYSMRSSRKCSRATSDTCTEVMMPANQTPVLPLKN
As for `CCCCCCCCCCCCCCCCOCC1OCC(COCCCC[n+]2ccsc2)O1` (stereo not given), the ID50 was determined as 2.7 mg/kg.
The same measure, in the same setting: the value for `CCCCCCCCCCCCCCCCCCC1COC(COC(=O)N(Cc2cccc[n+]2CC)C(C)=O)C1` (stereo not given) was 0.23 mg/kg.
Compound `CCCCCCCCCCCCCCC1COC(COP(=O)([O-])OCC[n+]2ccccc2)C1` (stereo not given) returned an ID50 of over 5 mg/kg.
In turn, `CCCCCCCCCCCCCCC1COC(COCCCCCC[n+]2cccc3ccccc32)C1` (stereo not given) had an ID50 of 3 mg/kg.
`CCCCCCCCCCCCCCC1COC(COCCCCCCCC[n+]2ccsc2)C1` (stereo not given) showed an ID50 of 2.3 mg/kg.
Consider `CCCCCCCCCCCCCC1OCC(COC(=O)CCCCC[n+]2ccsc2)O1` (stereo not given), for which the ID50 was over 5 mg/kg.
Still for that read-out and setting: the figure for `CCCCCCCCCCCCCCCCCC1OCC(COC(=O)CCCCC[n+]2ccsc2)O1` (stereo not given) is 0.88 mg/kg; for `CCCCCCCCCCCCCCOCC1COC(COC(=O)N(Cc2cccc[n+]2CC)C(C)=O)O1` (stereo not given) it is 0.2 mg/kg.
`CCCCCCCCCCCCCCC1COC(COCCCC[n+]2ccsc2)C1` (stereo not given) showed an ID50 of over 5 mg/kg.
Still for that read-out and setting: the figure for `CCCCCCCCCCCCCCC1COC(COC(=O)N(Cc2cccc[n+]2CC)C(C)=O)C1` (stereo not given) is 0.24 mg/kg; for `CCCCCCCCCCCCCCCCCC1OCC(COCCCCCC[n+]2cccc3ccccc32)O1` (stereo not given) it is 3.8 mg/kg.
On the same count and under the same terms, the value for `CCCCCCCCCCCCCCCCCCOCC1OCC(COC(=O)N(Cc2cccc[n+]2CC)C(C)=O)O1` (stereo not given) was 0.041 mg/kg; that for `CCCCCCCCCCCCCCC1COC(COCCCCCCC[n+]2ccsc2)C1` (stereo not given) was 1.5 mg/kg; that for `CCCCCCCCCCCCCCCCCC1OCC(COCCCCCC[n+]2ccccc2)O1` (stereo not given) was over 5 mg/kg.
Still for that read-out and setting: the value for `CCCCCCCCCCCCCCCCOCC1COC(COC(=O)N(Cc2cccc[n+]2CC)C(C)=O)C1` (stereo not given) was 0.044 mg/kg and 0.035 mg/kg; that for `CCCCCCCCCCCCCCCCCC1CC(COC(=O)N(Cc2cccc[n+]2CC)C(C)=O)CO1` (stereo not given) was 0.052 mg/kg; that for `CCCCCCCCCCCCOCC1COC(COCCCCCCC[n+]2ccsc2)C1` (stereo not given) was 3.7 mg/kg.
For the compound `CCCCCCCCCCCCCCCC1CCC(COC(=O)N(Cc2cccc[n+]2CC)C(C)=O)O1` (stereo not given), the ID50 worked out at 0.15 mg/kg.
Same read-out and setting: the figure for `CCCCCCCCCCCCCCCCCC1OCC(COC(=O)N(Cc2cccc[n+]2CC)C(C)=O)O1` (stereo not given) is 0.24 mg/kg; for `CCCCCCCCCCCCCCCCCC1CCC(COC(=O)N(Cc2cccc[n+]2CC)C(C)=O)O1` (stereo not given) it is 0.15 mg/kg; for `CCCCCCCCCCCCCCCCOCC1COC(COC(=O)N(Cc2cccc[n+]2CC)C(=O)OCC)C1` (stereo not given) it is 0.035 mg/kg.
Same read-out and setting: the value for `CCCCCCCCCCCCCCCNC(=O)OCC1COC(COC(=O)N(Cc2cccc[n+]2CC)C(C)=O)C1` (stereo not given) was 0.067 mg/kg and 0.033 mg/kg; that for `CCCCCCCCCCCCCCOCC1COC(COCCCCCCC[n+]2ccsc2)C1` (stereo not given) was 1.4 mg/kg.
The same measure, in the same setting: the value for `CCCCCCCCCCCCCCCCOCC1COC(COC(=O)N(C(C)=O)c2ccc[n+](CC)c2)C1` (stereo not given) was 0.13 mg/kg; that for `CCCCCCCCCCCCCCCCCCCC1OCC(COC(=O)CCCCC[n+]2ccsc2)O1` (stereo not given) was 5.1 mg/kg.
For the compound `CCCCCCCCCCCCCCCCOCC1CC(COCCCCCC[n+]2ccsc2)CO1` (stereo not given), the ID50 was determined as 1.8 mg/kg.
For `CCCCCCCCCCCCCCOCC1COC(COC(=O)N(Cc2cccc[n+]2CC)C(C)=O)C1` (stereo not given), the ID50 is 0.087 mg/kg.
Same read-out and setting: the figure for `CCCCCCCCCCCCCCCCCC1OCC(COCCCCCC[N+]2(C)CCOCC2)O1` (stereo not given) is over 5 mg/kg; for `CCCCCCCCCCCCCCCNC(=O)OCC1CC(COC(=O)N(Cc2cccc[n+]2CC)C(C)=O)CO1` (stereo in doubt; form 2) it is 0.042 mg/kg; for `CCCCCCCCCCCCCCCCCC1OCC(COP(=O)([O-])OCC[n+]2ccccc2)O1` (stereo not given) it is over 5 mg/kg.
Still for that read-out and setting: the figure for `CCCCCCCCCCCCCCCCCC1OCC(COCCCCCC[n+]2cscc2C)O1` (stereo not given) is 3.1 mg/kg; for `CCCCCCCCCCCCCCCCCCOCC1CC(COCCCCC[n+]2ccsc2)CO1` (stereo not given) it is 2.5 mg/kg; for `CCCCCCCCCCCCCCOCC1COC(COCCCCCC[n+]2ccsc2)C1` (stereo not given) it is 3.1 mg/kg.
Still for that read-out and setting: the value for `CCCCCCCCCCCCCCC1COC(COCCCCCC[n+]2ccsc2)C1` (stereo in doubt; form 1) was 2.5 mg/kg.
In the case of `CCCCCCCCCCCCCCCCCCOCC1COC(COC(=O)NCc2cc[n+](CC)cc2)C1` (stereo not given), the ID50 was over 5 mg/kg.
Same read-out and setting: the figure for `CCCCCCCCCCCCCCC1COC(COCCCCCC[N+](C)(C)C)C1` (stereo not given) is over 5 mg/kg.
As for `CCCCCCCCCCCCCCCCOCC1CC(COC(=O)N(Cc2cccc[n+]2CC)C(C)=O)CO1` (stereo not given), the ID50 is 0.027 mg/kg and 0.02 mg/kg.
For the compound `CCCCCCCCCCCCCCCCOCC1COC(COC(=O)NCc2cccc[n+]2CC)C1` (stereo not given), the ID50 was over 5 mg/kg.
Compound `CCCCCCCCCCCCCCCCCC1OCC(COCCCCCC[n+]2ccsc2)O1` (stereo not given) gave an ID50 of 1.3 mg/kg.
Still for that read-out and setting: the figure for `CCCCCCCCCCCCCCCC1CCC(COC(=O)CCCCC[n+]2ccsc2)O1` (stereo not given) is 1.2 mg/kg.
The compound `CCCCCCCCCCCCCCCCOCC1OCC(COC(=O)N(Cc2cccc[n+]2CC)C(C)=O)O1` (stereo not given) came in with an ID50 of 0.024 mg/kg.
The compound `CCCCCCCCCCCCCCCCOCC1CCC(COC(=O)N(Cc2cccc[n+]2CC)C(C)=O)O1` (stereo not given) displayed an ID50 of 0.036 mg/kg.
The same measure, in the same setting: the figure for `CCCCCCCCCCCCCCCCCCOCC1CC(COCCCCCCC[n+]2ccsc2)CO1` (stereo not given) is 2.1 mg/kg; for `CCCCCCCCCCCCCCC1COC(COP(=O)([O-])OCC[N+](C)(C)C)C1` (stereo not given) it is over 5 mg/kg; for `CCCCCCCCCCCCCCCCCCNC(=O)OCC(COC(=O)N(Cc1cccc[n+]1CC)C(C)=O)OC` (stereo not given) it is 0.0078 mg/kg and 0.011 mg/kg.
The same measure, in the same setting: the value for `CCCCCCCCCCCCCCCCOCC1COC(COC(=O)N(Cc2ccccn2)C(C)=O)C1` (stereo not given) was over 5 mg/kg; that for `CCCCCCCCCCCCCCCCOCC1OCC(COCCCCCC[n+]2ccsc2)O1` (stereo not given) was 1.8 mg/kg.
Still for that read-out and setting: the figure for `CCCCCCCCCCCCCCCCCCOCC1CC(COC(=O)CCCCC[n+]2ccsc2)CO1` (stereo not given) is 1.1 mg/kg; for `CCCCCCCCCCCCCCCCCCOCC1COC(COC(=O)Nc2cc[n+](CC)cc2)C1` (stereo not given) it is over 5 mg/kg.
Turning to `CCCCCCCCCCCCCCCCCC1COC(COC(=O)N(Cc2cccc[n+]2CC)C(C)=O)O1` (stereo not given), the ID50 came to 0.074 mg/kg.
`CCCCCCCCCCCCCCCCCCOCC1COC(COC(=O)N(Cc2cc[n+](CC)cc2)C(C)=O)C1` (stereo not given): the ID50 amounted to 1.6 mg/kg.
Same read-out and setting: the figure for `CCCCCCCCCCCCCCCNC(=O)OCC1CC(COC(=O)N(Cc2cccc[n+]2CC)C(C)=O)CO1` (stereo in doubt; form 1) is 0.057 mg/kg; for `CCCCCCCCCCCCCCCC1OCC(COC(=O)CCCCC[n+]2ccsc2)O1` (stereo not given) it is 0.86 mg/kg.
Consider `CCCCCCCCCCCCCCCCCCOCC1COC(COC(=O)N(Cc2cccc[n+]2CC)C(C)=O)C1` (stereo not given), for which the ID50 was 0.035 mg/kg.
For the compound `CCCCCCCCCCCCCCCCCC1OCC(COCCCC[n+]2ccsc2)O1` (stereo not given), the ID50 was over 5 mg/kg.
`CCCCCCCCCCCCCCCCOCC1COC(COC(=O)NCCc2cccc[n+]2CC)C1` (stereo not given) showed an ID50 of over 5 mg/kg.
The same measure, in the same setting: the figure for `CCCCCCCCCCCCCCCCCC1OCC(COP(=O)([O-])OCC[N+](C)(C)C)O1` (stereo not given) is over 5 mg/kg; for `CCCCCCCCCCCCCCCCCCOCC1COC(COC(=O)N(Cc2cccc[n+]2CC)C(C)=O)O1` (stereo not given) it is 0.017 mg/kg.
Same read-out and setting: the value for `CCCCCCCCCCCCCCCCCCOCC1COC(COC(=O)N(Cc2ccc[n+](CC)c2)C(C)=O)C1` (stereo not given) was over 5 mg/kg.
`CCCCCCCCCCCCCCCNC(=O)OCC1CC(COC(=O)N(Cc2cccc[n+]2CC)C(C)=O)CO1` (stereo not given) yielded an ID50 of 0.049 mg/kg.
`CCCCCCCCCCCCCCCCOCC1COC(COC(=O)N(Cc2cccc[n+]2C)C(C)=O)C1` (stereo not given) yielded an ID50 of 0.24 mg/kg.
Turning to `CCCCCCCCCCCCCCCC1CCC(COCCCCCC[n+]2ccsc2)O1` (stereo not given), the ID50 was 2 mg/kg.
The same measure, in the same setting: the value for `CCCCCCCCCCCCCCCCOCC1OCC(COC(=O)CCCCC[n+]2ccsc2)O1` (stereo not given) was 1.1 mg/kg; that for `CCCCCCCCCCCCCCC1COC(COCCCCCC[n+]2ccsc2)C1` (stereo in doubt; form 2) was 2.9 mg/kg; that for `CCCCCCCCCCCCCCCCOCC1COC(COC(=O)N(CCc2cccc[n+]2CC)C(C)=O)C1` (stereo not given) was over 5 mg/kg.
In turn, `CCCCCCCCCCCCCCCCOCC1COC(COC(=O)CCCCC[n+]2ccsc2)C1` (stereo not given) gave an ID50 of 1.7 mg/kg.
As to `CCCCCCCCCCCCCCCCCCOCC1COC(COC(=O)CCCCC[n+]2ccsc2)C1` (stereo not given), the ID50 came to 2.4 mg/kg.
Still for that read-out and setting: the figure for `CCCCCCCCCCCCCCCCOCC1COC(COC(=O)N(C(C)=O)c2cc[n+](CC)cc2)C1` (stereo not given) is over 5 mg/kg; for `CCCCCCCCCCCCCCCCOCC1COC(COC(=O)N(Cc2cccc[n+]2CC)C(C)=O)O1` (stereo not given) it is 0.057 mg/kg and 0.029 mg/kg; for `CCCCCCCCCCCCCCCCCC1OCC(COCCCCCC[N+](C)(C)C)O1` (stereo not given) it is over 5 mg/kg.
For the compound `CCCCCCCCCCCCCCCCOCC1COC(COCCCCCC[n+]2ccsc2)C1` (stereo not given), the ID50 was 1.2 mg/kg.
Still for that read-out and setting: the value for `CCCCCCCCCCCCCCCCC1COC(COCCCCCCC[n+]2ccsc2)C1` (stereo not given) was 2 mg/kg.

For the next test, the species on record is Rattus norvegicus. Kind of test: Activity expressed as the dose required to reduce the lowering of the arterial blood pressure caused by PAF by 50%. It is filed as functional. To be noted: Artery, read-out: ID50 (the source's name). The method in brief: as §1
Consider `CC1OCC(COC(=O)CCCCC[n+]2ccsc2)O1.Cc1ccc(S(=O)(=O)[O-])cc1` (stereo not given), for which the ED50 was over 5 mg/kg.
Turning to `CCCCCCCCCCCCCCCCCC1OCC(COCCCCCCCC[n+]2ccsc2)O1.Cc1ccc(S(=O)(=O)[O-])cc1` (stereo not given), the ED50 was over 5 mg/kg.
The same measure, in the same setting: the value for `CCCCCCCCCCCCCCC1COC(COC(=O)CCCCC[n+]2ccsc2)C1.Cc1ccc(S(=O)(=O)[O-])cc1` (stereo not given) was over 5 mg/kg.
